ChEMBL document CHEMBL4828708 (Eur J Med Chem, 2021)
The source made the active and inactive calls. The rule behind the calls is not given here.

What was measured:
[1] = biological target: T1, Adenosine receptor A3 (Homo sapiens) (UniProt P0DMS8); test: Displacement of [3H]NECA from human adenosine A3 receptor expressed in HEK293 cell membrane at 10 uM incubated for 180 mins by microplate beta scintillation counting based radioligand inhibition assay relative to control
T1 sequence (whole entry): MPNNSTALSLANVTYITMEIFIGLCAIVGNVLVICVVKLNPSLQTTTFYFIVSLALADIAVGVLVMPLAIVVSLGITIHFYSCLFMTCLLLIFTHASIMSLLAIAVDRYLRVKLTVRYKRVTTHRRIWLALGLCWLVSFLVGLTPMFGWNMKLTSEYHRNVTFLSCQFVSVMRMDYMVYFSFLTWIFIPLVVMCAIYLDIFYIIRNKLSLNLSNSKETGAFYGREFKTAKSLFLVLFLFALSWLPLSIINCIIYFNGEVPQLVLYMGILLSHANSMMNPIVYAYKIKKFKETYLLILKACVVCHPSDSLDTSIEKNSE

[2] = biological target: T2, Adenosine receptor A1 (Homo sapiens, UniProt P30542); test: Displacement [3H]DPCPX from human adenosine A1 receptor expressed in CHO cell membrane incubated for 60 mins by microplate beta scintillation counting based radioligand inhibition assay; assay type: cell membranes
T2 sequence (P30542 whole entry): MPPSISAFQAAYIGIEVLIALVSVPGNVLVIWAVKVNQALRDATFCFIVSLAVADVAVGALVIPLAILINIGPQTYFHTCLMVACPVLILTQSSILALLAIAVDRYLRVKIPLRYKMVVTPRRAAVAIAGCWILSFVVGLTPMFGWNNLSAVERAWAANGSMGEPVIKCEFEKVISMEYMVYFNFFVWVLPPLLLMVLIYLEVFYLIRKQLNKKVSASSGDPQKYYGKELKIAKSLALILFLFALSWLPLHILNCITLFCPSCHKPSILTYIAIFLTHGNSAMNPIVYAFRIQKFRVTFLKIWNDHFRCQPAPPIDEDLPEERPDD

[3] = test system: Blood; test: Inhibition of thrombus in human whole blood measured after 10 mins by microscopic analysis; assay type: functional, tissue-based
Method in brief: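 Citrated human blood labelled with anti-CD61-PE, given compound or 0.1% DMSO 5 min beforehand, recalcified with 1 mM CaCl2, then perfused through type I collagen-coated channels at 20 dyn/cm2 for 5 min. Fluorescent thrombus area summed per donor (thrombi >50 μm2). Paired t-test, n = 9.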

[4] = test system: Blood; test: Inhibition of ADP-stimulated platelet aggregation in human whole blood assessed as decrease in platelet activation measured upto 15 mins by whole blood aggregometry assay; assay type: functional, tissue-based
Method in brief: (§1)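 Human whole blood was pre-incubated 5 min with compound dissolved in 0.1% DMSO, or with 0.1% DMSO alone. Test concentrations were 10, 30 or 50 μM. Aggregation was triggered with 6.4 μM ADP or 1 μg/mL collagen and monitored for up to 15 min on a five-channel Multiplate analyzer. Read-out was area under the aggregation curve, n = 13 donors, paired Student's t-test.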

[5] = biological target: T3, Adenosine receptor A3 (Homo sapiens, UniProt P0DMS8); test: Displacement of [3H]NECA from human adenosine A3 receptor expressed in HeLa cell membrane incubated for 180 mins by microplate beta scintillation counting based radioligand inhibition assay; assay type: cell membranes
T3 sequence (P0DMS8 whole entry): T1 sequence (whole entry)

[6] = biological target: T4, Adenosine receptor A2a (Homo sapiens, UniProt P29274); test: Displacement of [3H]CGS21680 from human adenosine A2A receptor expressed in HEK293 cell membrane incubated for 30 mins by microplate beta scintillation counting based radioligand inhibition assay
T4 sequence (P29274 whole entry): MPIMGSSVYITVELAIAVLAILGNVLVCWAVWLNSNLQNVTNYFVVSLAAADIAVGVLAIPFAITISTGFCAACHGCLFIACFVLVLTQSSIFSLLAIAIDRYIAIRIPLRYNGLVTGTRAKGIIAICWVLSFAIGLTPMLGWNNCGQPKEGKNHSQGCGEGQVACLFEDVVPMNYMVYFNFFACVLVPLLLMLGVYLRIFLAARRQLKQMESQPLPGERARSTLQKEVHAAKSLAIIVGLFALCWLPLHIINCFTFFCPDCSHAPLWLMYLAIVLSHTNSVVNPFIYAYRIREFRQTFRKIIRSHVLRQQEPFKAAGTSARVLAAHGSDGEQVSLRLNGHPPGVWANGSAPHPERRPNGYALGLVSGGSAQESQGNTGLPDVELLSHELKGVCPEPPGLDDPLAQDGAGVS

[7] = biological target: T5, Adenosine receptor A2b (Homo sapiens) (UniProt P29275); test: Displacement of [3H]DPCPX from human adenosine A2B receptor expressed in HEK cell membrane at 10 uM incubated for 30 mins by microplate beta scintillation counting based radioligand inhibition assay relative to control; assay type: cell membranes; settings: HEK293
T5 sequence (whole entry): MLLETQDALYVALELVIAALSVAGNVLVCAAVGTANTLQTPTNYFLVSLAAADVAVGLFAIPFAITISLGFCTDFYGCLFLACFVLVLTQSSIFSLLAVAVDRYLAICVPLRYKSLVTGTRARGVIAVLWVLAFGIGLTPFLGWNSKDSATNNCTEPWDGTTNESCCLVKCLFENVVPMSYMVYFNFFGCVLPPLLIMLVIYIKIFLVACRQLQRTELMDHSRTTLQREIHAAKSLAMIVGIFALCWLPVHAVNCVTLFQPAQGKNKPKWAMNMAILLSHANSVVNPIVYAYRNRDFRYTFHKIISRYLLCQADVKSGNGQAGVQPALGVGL

[8] = biological target: T6, Adenosine receptor A2b (Homo sapiens, UniProt P29275); test: Displacement of [3H]DPCPX from human adenosine A2B receptor expressed in HEK cell membrane incubated for 30 mins by microplate beta scintillation counting based radioligand inhibition assay; assay type: cell membranes
T6 sequence (P29275 whole entry): T5 sequence (whole entry)

[9] = biological target: T4, Adenosine receptor A2a; test: Displacement of [3H]ZM241385 from human adenosine A2A receptor expressed in HeLa cells by beta scintillation counting analysis; assay type: cell-based
[10] = test system: Blood; test: Inhibition of collagen-stimulated platelet aggregation in human whole blood assessed as decrease in platelet activation measured upto 15 mins by whole blood aggregometry assay; assay type: functional, tissue-based
Method in brief: as §1

Row | Structure (SMILES) | inhibition [1] | Ki [2] | Ki [5] | further results
1 | Nc1ncnc2c1ncn2[C@@H]1O[C@H](CO)[C@@H](O)[C@H]1OCOCCCc1ccccc1 | 29% |  |  | 
2 | Nc1ncnc2c1nc(CCc1ccccc1)n2[C@@H]1O[C@H](CO)[C@@H](O)[C@H]1O | 8% |  |  | 
3 | Nc1ncnc2c1nc(CCc1ccccc1)n2[C@H]1C[C@H](O)[C@@H](CO)O1 | 44% |  |  | 
4 | Nc1nc(C#Cc2ccccc2)nc2c1ncn2[C@@H]1O[C@H](CO)[C@@H](O)[C@H]1O |  | 646 nM | 42 nM | Ki [6]: 1040 nM
5 | OC[C@H]1O[C@@H](n2cnc3c(NCCCCc4ccccc4)ncnc32)[C@H](O)[C@@H]1O |  | 864 nM |  | 
6 | Nc1ncnc2c1nc(C#Cc1ccccc1)n2[C@H]1C[C@H](O)[C@@H](CO)O1 |  |  | 879 nM | Ki [6]: 1990 nM
7 | Nc1nc(CCc2ccccc2)nc2c1ncn2[C@@H]1O[C@H](CO)[C@@H](O)[C@@H]1O | 54% |  |  | 
8 | OC[C@H]1O[C@@H](n2cnc3c(NCCCc4ccccc4)nc(Cl)nc32)C[C@@H]1O |  | 13300 nM | 8770 nM | inhibition [7]: 1%
9 | Nc1ncnc2c1nc(C#Cc1ccccc1)n2[C@@H]1O[C@H](CO)[C@@H](O)[C@H]1O |  |  | 856 nM | 
10 | CCNC(=O)[C@H]1O[C@@H](n2cnc3c(NCCCc4ccccc4)ncnc32)[C@H](O)[C@@H]1O |  |  | 4.5 nM | Ki [8]: 1380 nM; IC50 [9]: 14600 nM; inhibition [10]: Active; inhibition [4]: Active

Now from value to compound, other results behind:

Row | inhibition [1] | Ki [2] | Ki [5] | Structure (SMILES) | further results
11 |  | 78.8 nM | 54.6 nM | OC[C@H]1O[C@@H](n2cnc3c(NCCCc4ccccc4)ncnc32)[C@H](O)[C@@H]1O | inhibition [3]: Active; inhibition [4]: Active
12 |  |  | 1230 nM | Nc1nc(C#Cc2ccccc2)nc2c1ncn2[C@@H]1O[C@H](CO)[C@@H](O)[C@@H]1O | 
13 |  | 1940 nM | 8610 nM | Nc1nc(CCc2ccccc2)nc2c1ncn2[C@@H]1O[C@H](CO)[C@@H](O)[C@H]1O | 
14 | 5% |  |  | Nc1ncnc2c1ncn2[C@H]1C[C@H](O)[C@@H](CO)O1 | inhibition [7]: 12%
15 |  | 803 nM |  | CCNC(=O)[C@H]1O[C@@H](n2cnc3c(NCCCCc4ccccc4)ncnc32)[C@H](O)[C@@H]1O | 
